The record followed here is ChEMBL document CHEMBL1154196, “Synthesis and evaluation of (S,S)-N,N'-bis-[3-(2,2',6,6'-tetramethylbenzhydryloxy)-2-hydroxy-propyl]-ethylenediamine (S2824) analogs with anti-tuberculosis activity” (2009).

The structures appear in SMILES notation. Converted amounts (≈) assume the structure as drawn. A value given as a limit tells only on which side of the number the result lay.

For test [1], the system named is Mycobacterium tuberculosis. Briefly: Antitubercular activity against Mycobacterium tuberculosis H37Ra after 7 days. Conditions: 168 h. In kind it is functional.
A short description of test [2]: Selectivity index, ratio of IC50 for human THP1 cells to MIC for Mycobacterium tuberculosis. In kind it is functional, THP-1.
Test [3] deals with Mycobacterium tuberculosis. Briefly: Antitubercular activity against Mycobacterium tuberculosis H37Rv ATCC 25618 after 7 days. Conditions: 168 h. In kind it is functional.
Test [4] concerns Mycobacterium tuberculosis. Description: Antitubercular activity against Mycobacterium tuberculosis H37Rv ATCC 25618 after 2 weeks. Conditions: 336 h. Format: functional.
For test [5], the system named is Mycobacterium tuberculosis. Briefly: Ratio of MBC to MIC for Mycobacterium tuberculosis H37Rv. In kind it is functional. Put shortly: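 H37Rv MBC obtained by subculturing MIC-assay cultures onto drug-free solid medium and counting CFU. The ratio relates this MBC to the MIC for the same strain.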
Test [6] has as its system Mycobacterium tuberculosis. Briefly: Antitubercular activity against drug-sensitive Mycobacterium tuberculosis by radiometric BACTEC460 method. In kind it is functional.

Turning to `O[C@@H](CNCCNC[C@H](O)COC(c1ccc2c(c1)OCO2)c1ccc2c(c1)OCO2)COC(c1ccc2c(c1)OCO2)c1ccc2c(c1)OCO2`, it took 8.72 µM (≈ 6.25 µg/mL) to inhibit growth in test [1] (MIC). Further, in test [2], the Ratio was >10.

`CCOc1ccc(C(OC[C@@H](O)CNCCNC[C@H](O)COC(c2ccc(OCC)cc2)c2ccc(OCC)cc2)c2ccc(OCC)cc2)cc1`: the minimum inhibitory concentration (MIC) in test [1] came to 8.72 µM (≈ 6.25 µg/mL). Besides, the Ratio in test [2] was >10.

For the compound `COCOc1ccc(C(OC[C@@H](O)CNCCNC[C@H](O)COC(c2ccc(OCOC)cc2)c2ccc(OCOC)cc2)c2ccc(OCOC)cc2)cc1`, the MIC in test [1] came out at 8 µM (≈ 6.25 µg/mL). The Ratio in test [2] is >10.

`O[C@@H](CNCCNC[C@H](O)COC(c1cccs1)c1cccs1)COC(c1cccs1)c1cccs1` displayed a minimum inhibitory concentration (MIC) in test [1] of 22.1 µM (≈ 12.5 µg/mL). The Ratio in test [2] was >10.

As to `Cc1ccc(C(OC[C@H](O)CN2CCCN(C[C@@H](O)COC(c3ccc(C)cc3)c3ccc(C)cc3)CC2)c2ccc(C)cc2)cc1`, the MIC in test [1] worked out at 1.22 µM (≈ 0.777 µg/mL); in test [3], 0.78 µg/mL; in test [6] it was 0.78 µg/mL (≈ 1.22 µM). This compound also registered a minimal bactericidal concentration (MBC) in test [4] of 3.13 µg/mL (≈ 4.91 µM). For the same compound, the Ratio in test [5] is recorded as 4; in test [2] it was 26.92.

For `Cc1ccc(C(OC[C@H](O)CN2CCN(C[C@@H](O)COC(c3ccc(C)cc3)c3ccc(C)cc3)CC2)c2ccc(C)cc2)cc1`, the minimal inhibitory concentration (MIC) in test [1] turned out to be 2.5 µM (≈ 1.56 µg/mL); in test [3], 1.56 µg/mL; in test [6], 3.13 µg/mL (≈ 5.03 µM). The same compound had an MBC in test [4] of 6.25 µg/mL (≈ 10 µM). Moreover, the Ratio turned out to be 4 in test [5] and 12 in test [2].

In test [1], `O[C@@H](CNCCNC[C@H](O)COC(c1ccco1)c1ccco1)COC(c1ccco1)c1ccco1` displayed an MIC of 25 µM (≈ 12.5 µg/mL). Besides, in test [2], the Ratio was >10.

As to `COc1ccc(C(OC[C@@H](O)CNCCNC[C@H](O)COC(c2ccc(OC)c(OC)c2)c2ccc(OC)c(OC)c2)c2ccc(OC)c(OC)c2)cc1OC`, the lowest concentration to inhibit growth in test [1] (MIC) was 16 µM (≈ 12.5 µg/mL). Moreover, in test [2], the Ratio was >10.

Consider `Cc1ccc(C(OC[C@@H](O)CNCCNC[C@H](O)COC(c2ccc(C)cc2)c2ccc(C)cc2)c2ccc(C)cc2)cc1`, for which the results for the minimal inhibitory concentration (MIC) in test [1] and in test [3] were 5.24 µM (≈ 3.13 µg/mL) and 3.13 µg/mL, respectively. In test [4], the MBC was determined as 6.25 µg/mL (≈ 10.5 µM). For the same compound, the Ratio in test [5] is recorded as 2; in test [2], >10.

As to `CC[C@@H](CO)NCCN[C@@H](CC)CO` [ETHAMBUTOL], the values for the MIC in test [3] and in test [6] were 7.64 µM and 3.13 µg/mL (≈ 15.3 µM), respectively. This compound also yielded a minimum bactericidal concentration (MBC) in test [4] of 3.13 µg/mL (≈ 15.3 µM).

The compound `O[C@H](CNCCNC[C@@H](O)COC(c1ccc2c(c1)OCO2)c1ccc2c(c1)OCO2)COC(c1ccc2c(c1)OCO2)c1ccc2c(c1)OCO2` displayed an MIC in test [1] of 17.4 µM (≈ 12.5 µg/mL). Besides, in test [2], the Ratio was >10.

On to `Cc1ccc(C(OC[C@@H](O)CN2CCCN(C[C@H](O)COC(c3ccc(C)cc3)c3ccc(C)cc3)CC2)c2ccc(C)cc2)cc1`, for which the MIC in test [1] is 1.22 µM (≈ 0.777 µg/mL); in test [3], 0.78 µg/mL; in test [6], 0.78 µg/mL (≈ 1.22 µM). Moreover, the MBC in test [4] was 1.56 µg/mL (≈ 2.45 µM). The Ratio in test [5] was determined as 2; in test [2], 30.77.

In test [1], `CC(C)(C)c1ccc(C(OC[C@@H](O)CNCCNC[C@H](O)COC(c2ccc(C(C)(C)C)cc2)c2ccc(C(C)(C)C)cc2)c2ccc(C(C)(C)C)cc2)cc1` yielded a minimal inhibitory concentration (MIC) of 16.3 µM (≈ 12.5 µg/mL). In addition, the Ratio in test [2] is >10.

On to `COc1ccc(C(OC[C@@H](O)CNCCNC[C@H](O)COC(c2ccc(OC)cc2)c2ccc(OC)cc2)c2ccc(OC)cc2)cc1`, for which the figures for the minimal inhibitory concentration (MIC) in test [1] and in test [3] were 4.73 µM (≈ 3.13 µg/mL) and 3.13 µg/mL, respectively. Also, the MBC in test [4] came out at 25 µg/mL (≈ 37.8 µM). Further, the Ratio in test [5] is on record as 8; in test [2] it was >10.

`Cc1ccc(C(OC[C@@H](O)CN2CCN(C[C@H](O)COC(c3ccc(C)cc3)c3ccc(C)cc3)CC2)c2ccc(C)cc2)cc1` showed a minimum inhibitory concentration (MIC) in test [1] of 40.1 µM (≈ 25 µg/mL). Moreover, the Ratio in test [2] was >10.

`CCOc1ccc(C(OC[C@H](O)CNCCNC[C@@H](O)COC(c2ccc(OCC)cc2)c2ccc(OCC)cc2)c2ccc(OCC)cc2)cc1`: in test [1], the minimal inhibitory concentration (MIC) came out at 8.72 µM (≈ 6.25 µg/mL). Moreover, in test [2], the Ratio was >10.

Regarding `COc1ccc(C(OC[C@H](O)CNCCNC[C@@H](O)COC(c2ccc(OC)c(OC)c2OC)c2ccc(OC)c(OC)c2OC)c2ccc(OC)c(OC)c2OC)c(OC)c1OC`, in test [1], the MIC stood at 13.9 µM (≈ 12.5 µg/mL). The Ratio in test [2] is >10.

For the compound `O[C@H](COC(c1ccc(Br)cc1)c1ccc(Br)cc1)CN1CCN(C[C@H](O)COC(c2ccc(Br)cc2)c2ccc(Br)cc2)CC1`, the MIC in test [1] is 28.3 µM (≈ 25 µg/mL). For the same compound, the Ratio in test [2] is >10.

Take `O[C@@H](CNCCNC[C@H](O)COC(c1ccc(Br)cc1)c1ccc(Br)cc1)COC(c1ccc(Br)cc1)c1ccc(Br)cc1`: the minimum inhibitory concentration (MIC) in test [1] amounted to 3.67 µM (≈ 3.14 µg/mL); in test [3] it was 3.13 µg/mL. In addition, in test [4], the MBC is 25 µg/mL (≈ 29.2 µM). Moreover, the Ratio in test [5] is listed as 8; in test [2], >10.

In test [1], `O[C@@H](COC(c1ccc(Br)cc1)c1ccc(Br)cc1)CN1CCN(C[C@@H](O)COC(c2ccc(Br)cc2)c2ccc(Br)cc2)CC1` yielded a minimal inhibitory concentration (MIC) of 28.3 µM (≈ 25 µg/mL). Also, in test [2], the Ratio is reported as >10.

On to `O[C@H](CNCCNC[C@@H](O)COC(c1ccc2c(c1)OCCO2)c1ccc2c(c1)OCCO2)COC(c1ccc2c(c1)OCCO2)c1ccc2c(c1)OCCO2`, for which, in test [1], inhibition of growth (MIC) required 16.2 µM (≈ 12.5 µg/mL). Further, the Ratio in test [2] is >10.

With `COc1ccc(C(OC[C@H](O)CNCCNC[C@@H](O)COC(c2ccc(OC)cc2)c2ccc(OC)cc2)c2ccc(OC)cc2)cc1`, 9.46 µM (≈ 6.25 µg/mL) was the least that counted as inhibitory in test [1] (MIC). Further, the Ratio in test [2] was >10.

On to `CC(C)Oc1ccc(C(OC[C@@H](O)CNCCNC[C@H](O)COC(c2ccc(OC(C)C)cc2)c2ccc(OC(C)C)cc2)c2ccc(OC(C)C)cc2)cc1`, for which it took 16.2 µM (≈ 12.5 µg/mL) to inhibit growth in test [1] (MIC). Besides, the Ratio in test [2] is reported as >10.

As to `Cc1ccc(C(OC[C@H](O)CNCCNC[C@@H](O)COC(c2ccc(C)cc2)c2ccc(C)cc2)c2ccc(C)cc2)cc1`, the MIC in test [1] came to 5.24 µM (≈ 3.13 µg/mL); in test [3] it was 3.13 µg/mL. This compound returned an MBC in test [4] of 6.25 µg/mL (≈ 10.5 µM). Besides, the Ratio in test [5] is on record as 2; in test [2] it was >10.

For the compound `COCOc1ccc(C(OC[C@H](O)CNCCNC[C@@H](O)COC(c2ccc(OCOC)cc2)c2ccc(OCOC)cc2)c2ccc(OCOC)cc2)cc1`, in test [1], the MIC was found to be 8 µM (≈ 6.25 µg/mL). In test [2], the Ratio is given as >10.

The compound `O[C@H](CNCCNC[C@@H](O)COC(c1ccco1)c1ccco1)COC(c1ccco1)c1ccco1` registered an MIC in test [1] of 50 µM (≈ 25 µg/mL). In test [2], the Ratio is >10.

The compound `CC(C)Oc1ccc(C(OC[C@H](O)CNCCNC[C@@H](O)COC(c2ccc(OC(C)C)cc2)c2ccc(OC(C)C)cc2)c2ccc(OC(C)C)cc2)cc1` registered a minimum inhibitory concentration (MIC) in test [1] of 8.09 µM (≈ 6.25 µg/mL). Moreover, in test [2], the Ratio is reported as >10.

`O[C@H](CNCCNC[C@@H](O)COC(c1ccc(Br)cc1)c1ccc(Br)cc1)COC(c1ccc(Br)cc1)c1ccc(Br)cc1` yielded an MIC in test [1] of 7.34 µM (≈ 6.29 µg/mL). For the same compound, the Ratio in test [2] is on record as >10.

For the compound `O[C@H](CNCCNC[C@@H](O)COC(c1cccs1)c1cccs1)COC(c1cccs1)c1cccs1`, the MIC in test [1] is 22.1 µM (≈ 12.5 µg/mL). The Ratio in test [2] is >10.

In turn, `CC(C)(C)c1ccc(C(OC[C@H](O)CNCCNC[C@@H](O)COC(c2ccc(C(C)(C)C)cc2)c2ccc(C(C)(C)C)cc2)c2ccc(C(C)(C)C)cc2)cc1` came in with an MIC in test [1] of 32.7 µM (≈ 25 µg/mL). For the same compound, the Ratio in test [2] was >10.
